Reference: ChEMBL document CHEMBL3272139, “2,5-Bis(3,4-dimethoxybenzyl)cyclopentylamine, a peripheral dopamine blocking agent” (J Med Chem, 1978)
Active and inactive are the calls of the source.

Assays:
Canis familiaris [1] = assay: Inhibition of N-isopropylnorepinephrine-induced inotropic effects in pentobarbital-anesthesized, morphine-premedicated, atropinized, right femoral artery and vein-cannulated mongrel dog up to 71 umol/kg; assay type: functional, organism-based; settings: Canis lupus familiaris
Canis familiaris [2] = assay: Cardiovascular activity in pentobarbital-anesthesized, morphine-premedicated, atropinized, right femoral artery and vein-cannulated mongrel dog assessed as decrease in mean blood pressure at 2.4 umol/kg relative to control; assay type: ADME, organism-based, Canis lupus familiaris; design: scale not given: the % may be the effect or the level left; settings: in vivo
Method in brief: (§1)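 Mongrel dogs atropinized (1 mg/kg) and checked for autonomic responsiveness with norepinephrine and N-isopropylnorepinephrine (0.1–0.2 µg/kg each). Drugs were given iv via an indwelling venous catheter in 2 mL 0.9% saline. Blood pressure and heart rate were recorded via an arterial catheter. Threshold dose was read from a linear plot of % fall in mean pressure against log dose.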

Canis familiaris [3] = assay: Cardiovascular activity in pentobarbital-anesthesized, morphine-premedicated, atropinized, right femoral artery and vein-cannulated mongrel dog at 95 to 120 umol/kg in presence of metoclopramide; assay type: ADME, organism-based, Canis lupus familiaris; settings: in vivo
Canis familiaris [4] = organism: Canis familiaris; assay: Cardiovascular activity in pentobarbital-anesthesized, morphine-premedicated, atropinized, right femoral artery and vein-cannulated mongrel dog assessed as decrease in systolic pressure; assay type: ADME, organism-based, Canis lupus familiaris; settings: in vivo; method in brief: as §1
Canis familiaris [5] = assay: Cardiovascular activity in pentobarbital-anesthesized, morphine-premedicated, atropinized, right femoral artery and vein-cannulated mongrel dog assessed as time required for decrease in mean blood pressure at 2.4 umol/kg; assay type: ADME, organism-based, Canis lupus familiaris; settings: in vivo; method in brief: as §1
Canis familiaris [6] = assay: Reduction in dopamine-induced depressor response in pentobarbital-anesthesized, morphine-premedicated, atropinized, right femoral artery and vein-cannulated mongrel dog at 12 to 17 umol/kg in presence of alpha-adrenergic blocker phenoxybenzamine; assay type: functional, organism-based; settings: Canis lupus familiaris
Method in brief: (§2)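 Atropinized mongrel dogs pretreated with phenoxybenzamine, 5 mg/kg, to remove the dopamine pressor action. Depressor response was evoked with dopamine, 3 µg/kg iv. Test drug was given iv in 2 mL saline. ED50 was taken from a linear plot of log dose vs % antagonism of the dopamine depressor effect.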

Canis familiaris [7] = assay: Inhibition of N-isopropylnorepinephrine-induced blood pressure effects in pentobarbital-anesthesized, morphine-premedicated, atropinized, right femoral artery and vein-cannulated mongrel dog up to 71 umol/kg; assay type: functional, organism-based; settings: Canis lupus familiaris
Mus musculus [8] = assay: Potentiation of apomorphine-induced sterotypic climbing in ip dosed Swiss-Webster mouse administered for 7 days; assay type: functional
Canis familiaris [9] = assay: Cardiovascular activity in pentobarbital-anesthesized, morphine-premedicated, atropinized, right femoral artery and vein-cannulated mongrel dog at 95 to 120 umol/kg in presence of propranolol; assay type: ADME, organism-based, Canis lupus familiaris; settings: in vivo
Canis familiaris [10] = assay: Cardiovascular activity in pentobarbital-anesthesized, morphine-premedicated, atropinized, right femoral artery and vein-cannulated mongrel dog at 95 to 120 umol/kg in presence of haloperidol; assay type: ADME, organism-based, Canis lupus familiaris; settings: in vivo
Canis familiaris [11] = organism: Canis familiaris; assay: Reduction in dopamine-induced depressor response in pentobarbital-anesthesized, morphine-premedicated, atropinized, right femoral artery and vein-cannulated mongrel dog; assay type: functional, organism-based; settings: Canis lupus familiaris; method in brief: as §2
Canis familiaris [12] = assay: Inhibition of N-isopropylnorepinephrine-induced chronotropic effects in pentobarbital-anesthesized, morphine-premedicated, atropinized, right femoral artery and vein-cannulated mongrel dog up to 71 umol/kg; assay type: functional, organism-based; settings: Canis lupus familiaris
Canis familiaris [13] = organism: Canis familiaris; assay: Cardiovascular activity in pentobarbital-anesthesized, morphine-premedicated, atropinized, right femoral artery and vein-cannulated mongrel dog assessed as decrease in diastolic pressure; assay type: ADME, organism-based, Canis lupus familiaris; settings: in vivo; method in brief: as §1
Canis familiaris [14] = organism: Canis familiaris; assay: Cardiovascular activity in pentobarbital-anesthesized, morphine-premedicated, atropinized, right femoral artery and vein-cannulated mongrel dog assessed as threshold dose required for decrease in mean blood pressure; assay type: ADME, organism-based, Canis lupus familiaris; settings: in vivo; method in brief: as §1
Canis familiaris [15] = assay: Inhibition of norepinephrine-induced chronotropic effects in pentobarbital-anesthesized, morphine-premedicated, atropinized, right femoral artery and vein-cannulated mongrel dog up to 71 umol/kg; assay type: functional, organism-based; settings: Canis lupus familiaris
Canis familiaris [16] = organism: Canis familiaris; assay: Reduction in dopamine-induced depressor response in pentobarbital-anesthesized, morphine-premedicated, atropinized, right femoral artery and vein-cannulated mongrel dog in presence of alpha-adrenergic blocker phenoxybenzamine; assay type: functional; settings: Canis lupus familiaris; method in brief: as §2
Canis familiaris [17] = assay: Cardiovascular activity in pentobarbital-anesthesized, morphine-premedicated, atropinized, right femoral artery and vein-cannulated mongrel dog at 95 to 120 umol/kg; assay type: ADME, organism-based, Canis lupus familiaris; settings: in vivo
Mus musculus [18] = assay: Potentiation of apomorphine-induced sterotypic climbing in Swiss-Webster mouse at 42.5 to 59.4 umol/kg, ip administered 30 mins prior to apomorphine-challenge measured after 5 mins; assay type: functional, organism-based; settings: 47.5 to 59.4 umol/kg, in the assay text read “47.5 to 59.4 umol/kg” for “42.5 to 59.4 umol/kg”
Method in brief: (§3)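 Male Swiss–Webster mice (20–30 g) were dosed ip in 0.9% saline. Thirty minutes later they received apomorphine HCl, 1 mg/kg sc. Each mouse was placed in a wire-mesh cage and scored for vertical climbing after about 5 min of exploration, with two scores per animal averaged. Groups had 10 mice, compared with saline controls by two-tailed Student's t test.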

Canis familiaris [19] = assay: Inhibition of norepinephrine-induced blood pressure effects in pentobarbital-anesthesized, morphine-premedicated, atropinized, right femoral artery and vein-cannulated mongrel dog up to 71 umol/kg; assay type: functional, organism-based; settings: Canis lupus familiaris
Canis familiaris [20] = assay: Reduction in dopamine-induced depressor response in pentobarbital-anesthesized, morphine-premedicated, atropinized, right femoral artery and vein-cannulated mongrel dog assessed as half life of drug action at 6 ug/kg; assay type: functional, organism-based; settings: Canis lupus familiaris
Method in brief: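 Single atropinized dog given 6 µg/kg test drug iv. Residual blockade was measured every 5 min against a 5 µg/kg dopamine challenge. Half-life came from a linear plot of log residual blockade vs time.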

Canis familiaris [21] = organism: Canis familiaris; assay: Cardiovascular activity in pentobarbital-anesthesized, morphine-premedicated, atropinized, right femoral artery and vein-cannulated mongrel dog assessed as vasodepression; assay type: ADME, organism-based, Canis lupus familiaris; settings: in vivo; method in brief: as §1
Canis familiaris [22] = assay: Inhibition of norepinephrine-induced inotropic effects in pentobarbital-anesthesized, morphine-premedicated, atropinized, right femoral artery and vein-cannulated mongrel dog up to 71 umol/kg; assay type: functional, organism-based; settings: Canis lupus familiaris
Canis familiaris [23] = organism: Canis familiaris; assay: Reduction in dopamine-induced depressor response in pentobarbital-anesthesized, morphine-premedicated, atropinized, right femoral artery and vein-cannulated mongrel dog assessed as threshold dose required for reduction; assay type: functional, Canis lupus familiaris
Mus musculus [24] = assay: Reduction in apomorphine-induced sterotypic climbing in Swiss-Webster mouse at 0.1 mg/kg, ip administered 30 mins prior to apomorphine-challenge measured after 5 mins; assay type: functional, organism-based; design: dose 0.1 mg/kg; method in brief: as §3

With COc1ccc(CC2CCC(Cc3ccc(OC)c(OC)c3)C2N)cc1OC.Cl (centres undefined) the inhibition (Canis familiaris [1]) was “inactive”, the Activity (Canis familiaris [2]) was 10% and the Activity (Canis familiaris [3]) was “Toxic”. For the same compound, the Activity (Canis familiaris [4]) was “Dose-dependent effect”, the Time (Canis familiaris [5]) was < 1 min and the Activity (Canis familiaris [6]) was “Active”. For the same compound, the inhibition (Canis familiaris [7]) was “inactive”, the Activity (Mus musculus [8]) was 5.94 µmol/kg and the Activity (Canis familiaris [9]) was “Toxic”. For the same compound, the Activity (Canis familiaris [10]) was “Toxic”, the Activity (Canis familiaris [11]) was “Dose-dependent effect” and the inhibition (Canis familiaris [12]) was “inactive”. For the same compound, the Activity (Canis familiaris [13]) was “Dose-dependent effect”, the Activity (Canis familiaris [14]) was 1.2 µmol/kg and the inhibition (Canis familiaris [15]) was “inactive”. For the same compound, the ED50 (Canis familiaris [16]) was 4 µmol/kg, the Activity (Canis familiaris [17]) was “Toxic” and the Activity (Mus musculus [18]) was “Active”. The inhibition (Canis familiaris [19]) was “inactive”, the T1/2 (Canis familiaris [20]) was 18 min and the Activity (Canis familiaris [21]) was “Toxic”. For the same compound, the inhibition (Canis familiaris [22]) was “inactive” and the Activity (Canis familiaris [23]) was 0.7 µmol/kg.

For O=C(CCCN1CCC(O)(c2ccc(Cl)cc2)CC1)c1ccc(F)cc1, the Activity (Mus musculus [24]) was “Active”.
